Format in all cases: functional
The subject of one test is NCI-H460. Description: Growth inhibition of human NCI-H460 cells after 48 hrs by SRB assay. The note with it: NCI-H460, 48 h. The essentials:
(§1)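 Cells seeded to stay in exponential growth (MCF-7 and NCI-H460 5.0 × 10³ cells/well, A375-C5 7.5 × 10³ cells/well) and left to adhere overnight. Then 48 h exposure to five serial dilutions (1:2 or 1:3) from DMSO stocks diluted in medium; DMSO vehicle control maximum 0.25%. TCA fixation, SRB staining, Tris solubilisation, absorbance at 492 nm. GI50 taken from dose–response curves as 50% inhibition of net growth. Mean ± SEM of ≥3 independent experiments, in duplicate.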
(In general: Sulforhodamine B stains cellular protein and so reports cell mass.)

Test [1] deals with MCF7. As to the kind of experiment: Growth inhibition of human MCF7 cells after 48 hrs by SRB assay. The conditions noted are these: MCF7, 48 h. The essentials: as §1
Test [2] is described as follows: Growth inhibition of human A375-C5 cells after 48 hrs by SRB assay. The conditions noted are these: A375-C5, 48 h. In a few lines: as §1
In test [3] the test system is MCF7. Description: Cell cycle arrest in human MCF7 cells assessed as accumulation at sub-G1 phase at 8 uM after 48 hrs by propidium iodide staining-based flow cytometric analysis. The essentials:
(§2)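 MCF-7 plated in 6-well plates (5.0 × 10³ cells/well) and held 24 h at 37 °C. Exponentially growing cells then exposed 48 h at the single concentration stated. Untreated and highest-level DMSO controls included. Fixation in 70% ethanol at 4 °C for ≥12 h, then PBS with 0.1 mg/mL RNase A and 5 µg/mL PI. DNA content by flow cytometry, ≥20,000 events; sub-G1 fraction scored after debris exclusion. Mean ± SEM of three experiments; unpaired t-test versus untreated cells.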

Test [4] has as its system MCF7. Description: Induction of apoptosis in human MCF7 cells at 8 uM by annexinV-propidium iodide staining-based flow cytometric analysis (reference value: 11.1%). The essentials:
(§3)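 MCF-7 handled as for the cell-cycle study: 48 h exposure at the stated concentration, with untreated cells and a highest-level DMSO control. Harvested cells stained with annexin V-FITC/PI per kit instructions. Flow cytometry with ≥20,000 events per sample; apoptosis given as % of total cells. Mean ± SEM of three experiments (DMSO control two); unpaired t-test against untreated cells.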
For orientation: Flow cytometry measures light scatter and fluorescence of single cells or particles in a stream.

The subject of test [5] is MCF7. Description: Induction of apoptosis in human MCF7 cells at 7.8 uM by annexinV-propidium iodide staining-based flow cytometric analysis (reference value: 11.1%). In a few lines:
as §3

In test [6] the test system is MCF7. Description: Cell cycle arrest in human MCF7 cells assessed as accumulation at sub-G1 phase at 7.8 uM after 48 hrs by propidium iodide staining-based flow cytometric analysis. The essentials: as §2
Test [7] relates to MCF7. As to the kind of experiment: Induction of apoptosis in human MCF7 cells at 9.1 uM by annexinV-propidium iodide staining-based flow cytometric analysis (reference value: 11.1%). In a few lines:
as §3

The subject of test [8] is MCF7. Description: Induction of apoptosis in human MCF7 cells at 7.3 uM by annexinV-propidium iodide staining-based flow cytometric analysis (reference value: 11.1%). The essentials: as §3
The test system of test [9] is MCF7. As to the kind of experiment: Cell cycle arrest in human MCF7 cells assessed as accumulation at sub-G1 phase at 7.3 uM after 48 hrs by propidium iodide staining-based flow cytometric analysis relative to control. In a few lines: as §2
Test [10] has as its system MCF7. Description: Induction of apoptosis in human MCF7 cells at 7.1 uM by annexinV-propidium iodide staining-based flow cytometric analysis (reference value: 11.1%). The essentials:
as §3

The test system of test [11] is MCF7. As to the kind of experiment: Induction of apoptosis in human MCF7 cells at 10.5 uM by annexinV-propidium iodide staining-based flow cytometric analysis (reference value: 11.1%). In a few lines: as §3
Test [12] deals with MCF7. As to the kind of experiment: Induction of apoptosis in human MCF7 cells at 4.1 uM by annexinV-propidium iodide staining-based flow cytometric analysis (reference value: 11.1%). In a few lines: as §3

Active and inactive are the calls of the source. The rule behind the calls is not given here. A value given as a limit tells only on which side of the number the result lay.

For the compound `COc1ccc(C2CC(=O)c3ccc(O)c(C)c3O2)c(OC)c1` (stereo unspecified), the GI50 with NCI-H460 is greater than 150 µM; in the test on MCF7 [1], 12.5 µM; in test [2] it was greater than 150 µM.
`O=C(/C=C/c1ccc(OCc2ccccc2)cc1)c1ccc(O)cc1O`: the GI50 with NCI-H460 is 10.5 µM; with MCF7 [1], 8 µM; in [2] it was 9 µM. Further, the result in the test with MCF7 [3] was Active. The compound further came in with an Activity with MCF7 [4] of 15.4%.
As to `Cc1c(O)ccc(C(=O)/C=C/c2ccc(C(F)(F)F)cc2)c1O`, the 50% growth inhibitory concentration (GI50) is 20.3 µM in the test with NCI-H460, 19.3 µM in the test with MCF7 [1] and 24.7 µM in test [2].
The matching figures for `COCOc1ccc(/C=C/C(=O)c2ccc(O)c(C)c2O)c(OCOC)c1`: greater than 150 µM, 32.7 µM and greater than 150 µM.
`CCCc1c(O)ccc2c1OC(c1cc(OC)c(OC)cc1OC)CC2=O` (stereo unspecified): the GI50 with NCI-H460 came out at 47 µM; with MCF7 [1], 18.8 µM; in test [2], 32 µM.
For `COc1cc(/C=C/C(=O)c2ccc(O)cc2O)cc(OC)c1OC`, the GI50 with NCI-H460 is 8.2 µM; with MCF7 [1], 7.8 µM; in [2], 8.1 µM. This compound gave an Activity with MCF7 [5] of 20%. For the same compound, the result in the test on MCF7 [6] was Active.
As for `CCCc1c(O)ccc(C(=O)/C=C/c2cc(OC)c(OC)cc2OC)c1O`, the concentration for 50% growth inhibition (GI50) was 24.5 µM in the test with NCI-H460, 9.1 µM in the test with MCF7 [1] and 23 µM in test [2]. For the same compound, the Activity with MCF7 [7] was determined as 13.3%.
As to `CCCc1c(O)ccc(C(=O)/C=C/c2ccc(OCOC)cc2OCOC)c1O`, the concentration for 50% growth inhibition (GI50) is 24.3 µM with NCI-H460, 18.2 µM in the test on MCF7 [1] and 35 µM in test [2].
With `O=C(/C=C/c1ccc(F)cc1)c1ccc(O)cc1O`, the Activity with MCF7 [8] is on record as 23.9%; in the test on MCF7 [9], 11%. For the same compound, the concentration for 50% growth inhibition (GI50) with NCI-H460 came out at 15.3 µM; with MCF7 [1], 7.3 µM; in test [2], 14.1 µM.
For the compound `CCCc1c(O)ccc(C(=O)/C=C/c2ccc(OC)cc2)c1O`, the concentration for 50% growth inhibition (GI50) with NCI-H460 was determined as 24.7 µM; with MCF7 [1], 13.3 µM; in test [2], 46.3 µM.
The matching figures for `COc1cccc2c1C(=O)c1c(O)c3c(c(O)c1C2=O)C[C@@](O)(C(=O)CO)C[C@@H]3O[C@H]1C[C@H](N)[C@H](O)[C@H](C)O1` [DOXORUBICIN]: 0.086 µM, 0.0688 µM and 0.0915 µM.
The matching figures for `COc1ccc(/C=C/C(=O)c2ccc(O)cc2O)c(OC)c1`: 37 µM, 19.5 µM and 30.3 µM.
Consider `CCCc1c(O)ccc(C(=O)/C=C/c2ccccc2Cl)c1O`, for which the GI50 was determined as 12.5 µM in the test on NCI-H460, 7.1 µM in the test on MCF7 [1] and 14.2 µM in test [2]. Besides, the Activity with MCF7 [10] was determined as 14.8%.
`Cc1c(O)ccc(C(=O)/C=C/c2ccc(Cl)cc2)c1O`: the 50% growth inhibitory concentration (GI50) amounted to 43 µM with NCI-H460, 34.5 µM with MCF7 [1] and 41.6 µM in [2].
With `Cc1c(O)ccc(C(=O)/C=C/c2ccc(Cl)cc2Cl)c1O`, the 50% growth inhibitory concentration (GI50) in the test with NCI-H460 was 22.5 µM; in the test with MCF7 [1] it was 10.5 µM; in test [2], 21.4 µM. For the same compound, the Activity in the test with MCF7 [11] stood at 16.6%.
As for `COc1cc(OC)c(OC)cc1/C=C/C(=O)c1ccc(O)cc1O`, the concentration for 50% growth inhibition (GI50) came out at 60 µM with NCI-H460, 31.8 µM in the test with MCF7 [1] and 34.8 µM in [2].
For `CCCc1c(O)ccc(C(=O)/C=C/c2cc(OC)c(OC)c(OC)c2)c1O`, the Activity in the test with MCF7 [12] is listed as 14%. Besides, the GI50 stood at 8.3 µM with NCI-H460, 4.1 µM with MCF7 [1] and 8.2 µM in test [2].

As a reminder, the GI50 is the concentration that inhibits growth by half. Lower therefore signals more potent growth inhibition.

Source of the values: ChEMBL document CHEMBL1926612, “Solid-phase synthesis of 2'-hydroxychalcones. Effects on cell growth inhibition, cell cycle and apoptosis of human tumor cell lines” (2012).
